Experimental findings from ChEMBL document CHEMBL5653631, “A Potent and Selective ULK1 Inhibitor Suppresses Autophagy and Sensitizes Cancer Cells to Nutrient Stress” (iScience, 2018) are described below.

Experiment [1] deals with Receptor-interacting serine/threonine-protein kinase 2 (Homo sapiens) (UniProt O43353). The experiment in a line: Inhibition of human recombinant RIPK2 at 40 nM in presence of ATP by radiometric assay relative to control.
For experiment [2], the target named is Tyrosine-protein kinase Yes (Homo sapiens) (UniProt P07947). Kind of experiment: Inhibition of human recombinant YES at 40 nM related to control ULK1.
Experiment [3] addresses Tau-tubulin kinase 1 (Homo sapiens) (UniProt Q5TCY1). The experiment in a line: Inhibition of human recombinant TTBK1 at 40 nM related to control ULK1.
Experiment [4] has as its target Serine/threonine-protein kinase pim-2 (Homo sapiens) (UniProt Q9P1W9). Kind of experiment: Inhibition of human recombinant PIM2 at 40 nM in presence of ATP by radiometric assay relative to control.
In experiment [5] the target is Calcium/calmodulin-dependent protein kinase type 1G (Homo sapiens) (UniProt Q96NX5). The experiment in a line: Inhibition of human recombinant CaMK1g at 40 nM in presence of ATP by radiometric assay relative to control.
In experiment [6] the target is BDNF/NT-3 growth factors receptor (Homo sapiens) (UniProt Q16620). Kind of experiment: Inhibition of human recombinant TRKB at 40 nM related to control ULK1.
Experiment [7] concerns the target Cyclin-dependent kinase 13 (Homo sapiens) (UniProt Q14004). The experiment in a line: Inhibition of human recombinant CHED at 40 nM related to control ULK1.
Experiment [8] addresses 5'-AMP-activated protein kinase catalytic subunit alpha-1 (Homo sapiens) (UniProt Q13131). Kind of experiment: Inhibition of human recombinant AMPKa1 at 500 nM related to control ULK1. The gist of the method:
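Panel of 327 recombinant human kinases, each assayed in vitro by radiometric activity assay in duplicate at a single inhibitor concentration per compound, chosen with reference to its ULK1 inhibition. Activity remaining was expressed as percent of vehicle control, and percent inhibition was calculated as 100 minus percent activity remaining.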

Experiment [9] addresses Homeodomain-interacting protein kinase 2 (Homo sapiens) (UniProt Q9H2X6). Kind of experiment: Inhibition of human recombinant HIPK2 at 500 nM in presence of ATP by radiometric assay relative to control.
Experiment [10] addresses Dual specificity protein kinase CLK3 (Homo sapiens) (UniProt P49761). Kind of experiment: Inhibition of human recombinant CLK3 at 500 nM related to control ULK1.
The target of experiment [11] is Mitogen-activated protein kinase 1 (Homo sapiens) (UniProt P28482). The experiment in a line: Inhibition of human recombinant Erk2 at 15 nM related to control ULK1.
For experiment [12], the target named is T1, Serine/threonine-protein kinase Chk1 (Homo sapiens) (UniProt O14757).
T1 sequence (whole entry): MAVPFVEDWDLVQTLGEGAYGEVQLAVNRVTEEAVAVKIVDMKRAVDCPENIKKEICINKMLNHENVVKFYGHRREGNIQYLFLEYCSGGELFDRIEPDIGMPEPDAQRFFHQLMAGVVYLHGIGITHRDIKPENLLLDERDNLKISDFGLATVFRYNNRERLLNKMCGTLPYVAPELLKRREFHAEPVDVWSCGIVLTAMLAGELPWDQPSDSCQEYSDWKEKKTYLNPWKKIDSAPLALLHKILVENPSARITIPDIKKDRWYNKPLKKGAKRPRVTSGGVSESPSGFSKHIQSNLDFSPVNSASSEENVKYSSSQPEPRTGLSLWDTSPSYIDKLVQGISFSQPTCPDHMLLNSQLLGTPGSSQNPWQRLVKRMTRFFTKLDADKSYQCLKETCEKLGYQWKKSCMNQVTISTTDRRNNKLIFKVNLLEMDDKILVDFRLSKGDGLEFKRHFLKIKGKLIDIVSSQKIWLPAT
Kind of experiment: Inhibition of human recombinant CHK1 at 15 nM in presence of ATP by radiometric assay relative to control.

Experiment [13] has as its target Tyrosine-protein kinase HCK (Homo sapiens) (UniProt P08631). The experiment in a line: Inhibition of human recombinant HCK at 15 nM in presence of ATP by radiometric assay relative to control.
Experiment [14] has as its target T2, Tyrosine-protein kinase TXK (Homo sapiens) (UniProt P42681).
T2 sequence (whole entry): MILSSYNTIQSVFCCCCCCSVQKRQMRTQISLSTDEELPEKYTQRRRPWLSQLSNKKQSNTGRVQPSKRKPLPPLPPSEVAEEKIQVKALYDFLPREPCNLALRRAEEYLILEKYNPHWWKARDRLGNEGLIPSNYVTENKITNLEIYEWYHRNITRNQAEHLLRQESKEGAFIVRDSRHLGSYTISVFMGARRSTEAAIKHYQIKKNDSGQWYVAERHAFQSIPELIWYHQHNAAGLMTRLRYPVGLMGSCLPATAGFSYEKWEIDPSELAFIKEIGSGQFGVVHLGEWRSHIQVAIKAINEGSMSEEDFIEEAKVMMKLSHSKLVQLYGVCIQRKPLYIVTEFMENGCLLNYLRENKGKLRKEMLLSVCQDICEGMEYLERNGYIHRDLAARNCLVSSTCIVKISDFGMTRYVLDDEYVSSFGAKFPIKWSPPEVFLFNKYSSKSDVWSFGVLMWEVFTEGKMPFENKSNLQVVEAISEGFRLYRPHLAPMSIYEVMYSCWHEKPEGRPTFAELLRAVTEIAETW
The experiment in a line: Inhibition of human recombinant TXK at 15 nM in presence of ATP by radiometric assay relative to control.

The target of experiment [15] is Serine/threonine-protein kinase PRP4 homolog (Homo sapiens) (UniProt Q13523). The experiment in a line: Inhibition of human recombinant PRP4 at 15 nM in presence of ATP by radiometric assay relative to control.
Experiment [16] has as its target Death-associated protein kinase 2 (Homo sapiens) (UniProt Q9UIK4). The experiment in a line: Inhibition of human recombinant DAPK2 at 15 nM in presence of ATP by radiometric assay relative to control.
Experiment [17] deals with Serine/threonine-protein kinase N1 (Homo sapiens) (UniProt Q16512). Kind of experiment: Inhibition of human recombinant PKN1 at 15 nM in presence of ATP by radiometric assay relative to control.

Chain of Homeodomain-interacting protein kinase 2 (Homo sapiens) (Q9H2X6 whole entry, looked up): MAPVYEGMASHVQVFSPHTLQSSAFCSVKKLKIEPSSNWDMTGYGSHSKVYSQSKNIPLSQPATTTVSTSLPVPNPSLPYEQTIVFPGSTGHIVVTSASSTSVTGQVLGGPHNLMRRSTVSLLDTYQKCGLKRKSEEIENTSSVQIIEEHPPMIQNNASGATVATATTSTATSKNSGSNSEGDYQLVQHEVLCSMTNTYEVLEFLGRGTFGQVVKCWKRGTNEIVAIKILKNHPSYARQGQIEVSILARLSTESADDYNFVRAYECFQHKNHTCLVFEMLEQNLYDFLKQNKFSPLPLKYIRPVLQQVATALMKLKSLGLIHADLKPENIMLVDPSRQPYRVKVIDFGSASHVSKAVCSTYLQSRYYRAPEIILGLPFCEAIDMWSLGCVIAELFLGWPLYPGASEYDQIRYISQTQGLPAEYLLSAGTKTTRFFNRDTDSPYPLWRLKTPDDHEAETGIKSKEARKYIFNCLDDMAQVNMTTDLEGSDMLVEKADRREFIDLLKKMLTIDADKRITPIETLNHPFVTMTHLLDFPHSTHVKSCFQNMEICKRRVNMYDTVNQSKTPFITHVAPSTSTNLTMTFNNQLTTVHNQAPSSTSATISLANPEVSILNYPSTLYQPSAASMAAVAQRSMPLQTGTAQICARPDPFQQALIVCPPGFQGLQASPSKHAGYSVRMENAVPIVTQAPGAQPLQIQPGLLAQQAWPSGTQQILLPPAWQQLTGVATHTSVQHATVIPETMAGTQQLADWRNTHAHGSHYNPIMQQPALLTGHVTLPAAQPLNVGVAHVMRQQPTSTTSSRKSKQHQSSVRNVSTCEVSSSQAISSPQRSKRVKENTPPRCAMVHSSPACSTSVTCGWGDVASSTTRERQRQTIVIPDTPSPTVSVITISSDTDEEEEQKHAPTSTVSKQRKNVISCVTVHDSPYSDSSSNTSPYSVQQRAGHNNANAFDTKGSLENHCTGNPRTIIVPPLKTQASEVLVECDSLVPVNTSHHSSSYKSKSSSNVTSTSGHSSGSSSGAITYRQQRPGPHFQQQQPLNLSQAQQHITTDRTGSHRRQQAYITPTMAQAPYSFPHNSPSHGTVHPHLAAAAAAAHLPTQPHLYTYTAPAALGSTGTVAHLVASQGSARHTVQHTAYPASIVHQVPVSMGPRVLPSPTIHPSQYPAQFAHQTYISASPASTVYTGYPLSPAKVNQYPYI
Chain of Death-associated protein kinase 2 (Homo sapiens) (Q9UIK4 whole entry, looked up): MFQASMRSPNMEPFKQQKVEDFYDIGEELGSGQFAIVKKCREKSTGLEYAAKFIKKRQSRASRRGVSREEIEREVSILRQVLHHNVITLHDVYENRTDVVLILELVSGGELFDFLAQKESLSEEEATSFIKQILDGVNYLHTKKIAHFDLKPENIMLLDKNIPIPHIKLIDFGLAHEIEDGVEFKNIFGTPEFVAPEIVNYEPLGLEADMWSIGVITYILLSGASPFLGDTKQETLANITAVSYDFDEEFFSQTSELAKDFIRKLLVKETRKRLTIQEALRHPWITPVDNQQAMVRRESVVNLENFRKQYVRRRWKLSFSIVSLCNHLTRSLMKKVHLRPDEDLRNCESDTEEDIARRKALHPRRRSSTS
Chain of Calcium/calmodulin-dependent protein kinase type 1G (Homo sapiens) (Q96NX5 whole entry): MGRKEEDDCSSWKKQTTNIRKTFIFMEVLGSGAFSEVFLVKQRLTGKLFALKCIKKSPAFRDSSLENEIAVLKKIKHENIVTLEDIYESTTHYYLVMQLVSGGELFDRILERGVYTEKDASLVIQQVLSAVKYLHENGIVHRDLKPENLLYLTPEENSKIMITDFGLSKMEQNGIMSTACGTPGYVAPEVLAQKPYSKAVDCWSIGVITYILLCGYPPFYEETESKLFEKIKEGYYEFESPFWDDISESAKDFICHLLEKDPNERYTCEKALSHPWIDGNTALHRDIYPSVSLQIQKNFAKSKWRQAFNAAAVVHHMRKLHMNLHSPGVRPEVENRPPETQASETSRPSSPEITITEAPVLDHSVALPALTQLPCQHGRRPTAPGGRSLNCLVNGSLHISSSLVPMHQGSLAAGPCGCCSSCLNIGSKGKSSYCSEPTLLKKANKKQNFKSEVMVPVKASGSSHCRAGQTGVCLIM
Chain of Tyrosine-protein kinase Yes (Homo sapiens) (P07947 2-543 limits assumed): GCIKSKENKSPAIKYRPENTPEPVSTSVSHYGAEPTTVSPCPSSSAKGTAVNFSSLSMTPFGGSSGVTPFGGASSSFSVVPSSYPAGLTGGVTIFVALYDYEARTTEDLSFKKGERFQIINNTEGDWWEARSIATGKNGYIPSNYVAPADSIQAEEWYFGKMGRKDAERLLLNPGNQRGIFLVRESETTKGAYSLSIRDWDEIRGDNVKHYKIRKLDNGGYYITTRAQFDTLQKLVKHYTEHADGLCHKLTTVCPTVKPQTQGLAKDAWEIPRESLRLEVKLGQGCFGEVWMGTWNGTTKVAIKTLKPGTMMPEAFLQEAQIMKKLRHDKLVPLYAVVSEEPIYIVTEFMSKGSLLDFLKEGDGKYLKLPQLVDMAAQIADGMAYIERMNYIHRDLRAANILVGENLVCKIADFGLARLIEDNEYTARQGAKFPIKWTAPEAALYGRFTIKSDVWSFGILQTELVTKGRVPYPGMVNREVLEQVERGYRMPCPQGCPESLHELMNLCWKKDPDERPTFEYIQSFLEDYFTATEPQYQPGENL
Chain of Cyclin-dependent kinase 13 (Homo sapiens) (Q14004 whole entry, looked up): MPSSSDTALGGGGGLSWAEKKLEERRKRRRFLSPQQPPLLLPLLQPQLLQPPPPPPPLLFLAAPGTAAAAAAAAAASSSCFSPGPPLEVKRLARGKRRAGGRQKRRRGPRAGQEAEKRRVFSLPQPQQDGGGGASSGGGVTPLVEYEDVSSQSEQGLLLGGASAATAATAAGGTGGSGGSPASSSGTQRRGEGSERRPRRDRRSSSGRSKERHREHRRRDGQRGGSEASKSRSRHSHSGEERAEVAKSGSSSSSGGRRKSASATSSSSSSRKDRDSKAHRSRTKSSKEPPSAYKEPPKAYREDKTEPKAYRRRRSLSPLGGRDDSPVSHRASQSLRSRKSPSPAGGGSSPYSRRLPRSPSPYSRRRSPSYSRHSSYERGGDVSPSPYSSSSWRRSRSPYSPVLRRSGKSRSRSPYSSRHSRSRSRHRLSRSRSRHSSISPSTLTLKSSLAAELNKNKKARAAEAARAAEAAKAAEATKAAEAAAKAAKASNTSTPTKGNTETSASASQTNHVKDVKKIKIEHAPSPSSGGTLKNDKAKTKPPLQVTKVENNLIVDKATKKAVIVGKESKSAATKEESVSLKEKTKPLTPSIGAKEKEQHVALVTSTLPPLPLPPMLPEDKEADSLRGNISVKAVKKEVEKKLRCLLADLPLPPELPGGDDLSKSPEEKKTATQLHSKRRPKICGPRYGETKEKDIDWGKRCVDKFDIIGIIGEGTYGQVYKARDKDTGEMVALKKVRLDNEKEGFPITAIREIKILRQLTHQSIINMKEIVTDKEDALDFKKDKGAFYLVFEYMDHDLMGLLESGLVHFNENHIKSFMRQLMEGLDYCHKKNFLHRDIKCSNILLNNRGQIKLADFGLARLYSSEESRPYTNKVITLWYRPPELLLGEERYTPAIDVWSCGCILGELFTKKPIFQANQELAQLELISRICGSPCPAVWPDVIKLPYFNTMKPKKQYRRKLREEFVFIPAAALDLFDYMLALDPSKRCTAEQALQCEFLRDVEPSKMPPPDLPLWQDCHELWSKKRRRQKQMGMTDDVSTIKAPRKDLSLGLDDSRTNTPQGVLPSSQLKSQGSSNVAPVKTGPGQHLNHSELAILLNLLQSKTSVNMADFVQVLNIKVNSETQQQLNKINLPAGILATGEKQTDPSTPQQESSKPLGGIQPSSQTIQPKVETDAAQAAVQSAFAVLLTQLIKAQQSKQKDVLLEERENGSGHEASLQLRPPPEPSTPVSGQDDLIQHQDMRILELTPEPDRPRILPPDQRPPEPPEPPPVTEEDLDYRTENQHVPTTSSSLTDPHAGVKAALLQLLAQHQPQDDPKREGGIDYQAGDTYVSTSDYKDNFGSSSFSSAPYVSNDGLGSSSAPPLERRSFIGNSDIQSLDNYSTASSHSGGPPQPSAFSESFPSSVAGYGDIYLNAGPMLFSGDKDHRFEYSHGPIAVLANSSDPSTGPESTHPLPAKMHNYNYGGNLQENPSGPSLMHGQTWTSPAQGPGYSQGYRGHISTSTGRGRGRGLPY
Chain of Mitogen-activated protein kinase 1 (Homo sapiens) (P28482 whole entry): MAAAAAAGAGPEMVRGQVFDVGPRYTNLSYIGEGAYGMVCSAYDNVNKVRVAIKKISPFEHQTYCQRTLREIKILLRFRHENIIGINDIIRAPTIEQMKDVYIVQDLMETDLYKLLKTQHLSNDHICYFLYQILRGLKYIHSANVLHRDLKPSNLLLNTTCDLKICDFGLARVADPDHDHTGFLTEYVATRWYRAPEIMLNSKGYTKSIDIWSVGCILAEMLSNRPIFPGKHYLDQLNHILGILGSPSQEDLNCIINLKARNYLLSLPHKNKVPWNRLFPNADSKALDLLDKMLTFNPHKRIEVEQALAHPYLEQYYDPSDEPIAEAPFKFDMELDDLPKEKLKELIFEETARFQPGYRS
Chain of 5'-AMP-activated protein kinase catalytic subunit alpha-1 (Homo sapiens) (Q13131 whole entry, looked up): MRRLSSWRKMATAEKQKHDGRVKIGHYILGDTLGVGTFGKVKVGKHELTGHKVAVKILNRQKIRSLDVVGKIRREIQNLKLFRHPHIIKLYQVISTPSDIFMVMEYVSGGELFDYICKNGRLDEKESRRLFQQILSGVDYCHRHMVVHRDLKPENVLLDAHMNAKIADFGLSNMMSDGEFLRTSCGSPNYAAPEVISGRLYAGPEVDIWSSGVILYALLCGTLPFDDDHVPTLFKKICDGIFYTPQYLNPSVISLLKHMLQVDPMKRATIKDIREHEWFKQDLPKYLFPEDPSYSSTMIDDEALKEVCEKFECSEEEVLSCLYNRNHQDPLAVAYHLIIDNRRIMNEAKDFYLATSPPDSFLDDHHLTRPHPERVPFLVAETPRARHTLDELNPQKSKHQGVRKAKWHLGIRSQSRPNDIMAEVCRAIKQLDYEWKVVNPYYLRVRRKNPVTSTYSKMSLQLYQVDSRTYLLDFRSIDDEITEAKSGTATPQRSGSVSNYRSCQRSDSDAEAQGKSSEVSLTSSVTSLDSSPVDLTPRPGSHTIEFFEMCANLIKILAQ

With `O=C(N[C@@H](C1CC1)C(F)(F)F)c1cc(-c2cnn3cc(-c4ccc(F)cc4)cnc23)cs1`, the inhibition (usually the change of the read-out against control, counted positive when it falls) in experiment [1] turned out to be 30%; in experiment [4] it was 3%; in experiment [5], 0%. The fold change (FC) in experiment [2] was determined as 0.32; in [3], 0; in experiment [6], 0.26; in experiment [7] it was 0.05.

`CNC(=O)c1ccccc1Oc1nc(Nc2cc(OC)c(OC)c(OC)c2)ncc1Br`: the figures for the fold change (FC) in experiment [8] and in experiment [10] were 0.69 and 0, respectively. Also, the inhibition in experiment [9] stood at 0%.

Consider `CC(C)[C@H](NC(=O)c1cc(-c2cnn3cc(-c4ccc(OCCN5CCCCC5)cc4)cnc23)cs1)C(F)(F)F`, for which, in experiment [11], the fold change (FC) was determined as 0. The inhibition in experiment [12] was 0%; in experiment [13] it was 26%; in [14], 59%; in experiment [15], 6%; in experiment [16], 6%; in experiment [17] it was 0%.
